Columns and labels:
P2Y purinoceptor 1 [1] = molecular target: T1, P2Y purinoceptor 1 (Homo sapiens, UniProt P47900); experiment: Inhibition of P2Y1 receptor in human washed platelets assessed as decrease in 2-methylthio-ADP-induced calcium signal transduction pathway activation by FLIPR assay; assay type: functional
[2] = Antiplatelet activity in human platelet-rich plasma assessed as inhibition of ADP-induced platelet aggregation in presence of 10 uM ADP
[3] = Metabolic stability in rat liver microsomes assessed as compound remaining after 10 mins; assay type: ADME; settings: read-out: Stability
Procedure, shortened: (§1)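 Test compound incubated 10 min with 0.5 µM rat or human liver microsomes; percentage of parent remaining measured.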

[4] = Metabolic stability in human liver microsomes assessed as compound remaining after 10 mins; assay type: ADME; settings: read-out: Stability; procedure, shortened: as §1
[5] = Clearance in rat at 0.5 mg/kg, iv and 0.5 mg/kg, po; assay type: ADME, organism-based; settings: in vivo
Procedure, shortened: (§2)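 Cassette PK in rats, 0.5 mg/kg iv and 0.5 mg/kg p.o., vehicle 70% water, 10% ethanol, 10% cremophor, 10% N,N-dimethylacetamide; plasma trough concentrations taken 24 h after iv and p.o. dosing.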

[6] = Volume of distribution at steady state in rat at 0.5 mg/kg, iv and 0.5 mg/kg, po; assay type: ADME, organism-based; settings: in vivo, read-out: Vdss; procedure, shortened: as §2
[7] = Half life in rat at 0.5 mg/kg, iv and 0.5 mg/kg, po; assay type: ADME, organism-based; settings: in vivo; procedure, shortened: as §2
[8] = Total AUC in rat at 0.5 mg/kg, iv; assay type: ADME, organism-based; design: time AUCmax, dose 0.5 mg/kg, route intravenous; settings: in vivo; procedure, shortened: as §2
[9] = Trough plasma concentration in rat at 0.5 mg/kg, iv after 24 hrs; assay type: ADME, organism-based; design: dose 0.5 mg/kg, route intravenous; settings: read-out: Cmin; procedure, shortened: as §2
[10] = Trough plasma concentration in rat at 0.5 mg/kg, po after 24 hrs; assay type: ADME, organism-based; design: dose 0.5 mg/kg, route oral; settings: read-out: Cmin; procedure, shortened: as §2
[11] = Oral bioavailability in rat at 0.5 mg/kg; assay type: ADME, organism-based; settings: in vivo; procedure, shortened: as §2
P2Y purinoceptor 1 [12] = molecular target: T1, P2Y purinoceptor 1; experiment: Displacement of [33P]2-MeS-ADP from human cloned P2Y1 receptor expressed in HEK293 cells by SPA analysis; assay type: cell-based
[13] = Antiplatelet activity in human platelet-rich plasma assessed as inhibition of ADP-induced platelet aggregation in presence of 2.5 uM ADP

T1 sequence (P47900 whole entry): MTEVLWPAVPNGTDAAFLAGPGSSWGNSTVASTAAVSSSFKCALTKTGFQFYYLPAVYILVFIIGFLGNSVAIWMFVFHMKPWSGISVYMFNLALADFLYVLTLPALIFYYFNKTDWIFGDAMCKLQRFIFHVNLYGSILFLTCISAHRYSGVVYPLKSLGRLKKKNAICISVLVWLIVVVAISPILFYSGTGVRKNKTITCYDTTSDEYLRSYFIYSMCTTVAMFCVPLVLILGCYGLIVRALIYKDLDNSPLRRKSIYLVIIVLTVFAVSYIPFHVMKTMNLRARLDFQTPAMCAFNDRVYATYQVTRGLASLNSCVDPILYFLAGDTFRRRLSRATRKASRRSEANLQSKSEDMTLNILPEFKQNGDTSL

| Structure (SMILES) | IC50 (P2Y purinoceptor 1 [1]) [nM] | IC50 [2] [nM] | Ki (P2Y purinoceptor 1 [12]) [nM] | also measured |
| --- | --- | --- | --- | --- |
| CC(C)(C)CN1CCC2(CC1)CN(c1ccccc1Nc1nnc(-c3cccc(Cl)c3)s1)c1c(O)ccc(Cl)c12 | 3.6 | 2600 | – | – |
| CC(C)(C)CN1CCC2(CC1)CN(c1ccccc1Nc1nnc(-c3ccc(C(C)(C)C)cc3)s1)c1c(O)ccc(C(F)(F)F)c12 | 0.21 | 870 | – | remaining at 10 min [3]: 84%; remaining at 10 min [4]: 82%; clearance [5]: 1.8 mL/min/kg; Vd [6]: 1.2 L/kg; half-life [7]: 13 h; AUC [8]: 6.96 µM·h; concentration at 24 h [9]: 54 nM; concentration at 24 h [10]: 3.6 nM; bioavailability [11]: 14% |
| CC(C)(C)CN1CCC2(CC1)CN(c1ccccc1Nc1ccc(-c3ccccc3)nn1)c1c(O)ccc(Cl)c12 | – | > 40000 | 511 | – |
| CC(C)(C)c1ccccc1Oc1ncccc1NC(=O)Nc1ccc(OC(F)(F)F)cc1 | – | 11000 | – | – |
| Cc1cc(-c2nnc(Nc3ccccc3N3CC4(CCN(CC(C)(C)C)CC4)c4c(Cl)ccc(O)c43)s2)n(C)n1 | 0.2 | 900 | – | remaining at 10 min [3]: 75% |
| CC(C)(C)CN1CCC2(CC1)CN(c1ccccc1Nc1nnc(-c3ccccc3)s1)c1c(O)ccc(C(F)(F)F)c12 | 0.19 | 990 | 9.6 | – |
| CC(C)(C)CN1CCC2(CC1)CN(c1ccccc1Nc1nnc(-c3ccc(C(C)(C)C)cc3)s1)c1c(O)ccc(C#N)c12 | 0.34 | 1200 | 9.7 | – |
| CC(C)(C)CN1CCC2(CC1)CN(c1ccccc1Nc1ncc(-c3ccccc3)s1)c1c(O)ccc(Cl)c12 | 2.3 | 3700 | 17 | – |
| CC(C)(C)CN1CCC2(CC1)CN(c1ccccc1NC(=O)Nc1nc3ccc(Cl)nc3s1)c1c(O)ccc(Cl)c12 | – | 130 | 8 | remaining at 10 min [3]: 86%; remaining at 10 min [4]: 100%; clearance [5]: 10 mL/min/kg; Vd [6]: 5.4 L/kg; half-life [7]: 9.9 h; AUC [8]: 1.33 µM·h; concentration at 24 h [9]: 10 nM; concentration at 24 h [10]: 4.1 nM; bioavailability [11]: 36% |
| CC(C)(C)CN1CCC2(CC1)CN(c1ccccc1Nc1nnc(-c3ccccc3Cl)s1)c1c(O)ccc(Cl)c12 | 9.8 | 11000 | – | – |
| CC(C)(C)CN1CCC2(CC1)CN(c1ccccc1Nc1nnc(-c3ccc(C(F)(F)F)cc3)s1)c1c(O)ccc(C(F)(F)F)c12 | 0.08 | 450 | – | remaining at 10 min [3]: 87%; remaining at 10 min [4]: 86%; clearance [5]: 4 mL/min/kg; Vd [6]: 6 L/kg; half-life [7]: 24 h; AUC [8]: 4.63 µM·h; concentration at 24 h [9]: 46 nM; concentration at 24 h [10]: 12 nM; bioavailability [11]: 22% |
| CC(C)(C)CN1CCC2(CC1)CN(c1ccccc1Nc1nc(-c3ccccc3)cs1)c1c(O)ccc(Cl)c12 | 54 | > 10000 | 20 | – |
| CN(C)CC(C)(C)COc1cccc(-c2sc(Nc3cccnc3Oc3ccccc3C(C)(C)C)nc2C(F)(F)F)c1 | – | 57000 | – | IC50 [13]: 5200 nM |
| CC(C)(C)CN1CCC2(CC1)CN(c1ccccc1Nc1nnc(-c3ccc(OC(F)(F)F)cc3)s1)c1c(O)ccc(F)c12 | 2.7 | 1600 | 5.3 | – |
| CC(C)(C)CN1CCC2(CC1)CN(c1ccccc1Nc1nnc(-c3ccc(OC(F)(F)F)cc3)s1)c1c(O)ccc(Cl)c12 | 0.63 | 900 | – | remaining at 10 min [3]: 94%; remaining at 10 min [4]: 99%; clearance [5]: 2.1 mL/min/kg; Vd [6]: 2.1 L/kg; half-life [7]: 12 h; AUC [8]: 6.21 µM·h; concentration at 24 h [9]: 95 nM; concentration at 24 h [10]: 30 nM; bioavailability [11]: 28% |
| CC(C)(C)CN1CCC2(CC1)CN(c1ccccc1Nc1cc(-c3ccccc3)on1)c1c(O)ccc(Cl)c12 | – | 9000 | – | – |
| COC(=O)c1ccc(O)c2c1C1(CCN(CC(C)(C)C)CC1)CN2c1ccccc1Nc1nnc(-c2ccc(C(C)(C)C)cc2)s1 | 0.32 | 840 | – | – |
| CC(C)(C)CN1CCC2(CC1)CN(c1ccccc1Nc1cnc(-c3ccccc3)cn1)c1c(O)ccc(Cl)c12 | – | > 40000 | 49 | – |
| CC(C)(C)CN1CCC2(CC1)CN(c1ccccc1Nc1nnc(-c3cnccn3)s1)c1c(O)ccc(Cl)c12 | 1.5 | 930 | – | remaining at 10 min [3]: 37% |
| CC(C)(C)CN1CCC2(CC1)CN(c1ccccc1Nc1nnc(-c3ccc(Cl)cc3)s1)c1c(O)ccc(Cl)c12 | 1.6 | 1300 | – | – |
| CC(C)(C)c1ccccc1Oc1ncccc1Nc1nnc(-c2ccc(C(F)(F)F)cc2)s1 | – | – | – | IC50 [13]: 7500 nM |
| Cc1ccc(-c2ccc(Nc3ccccc3N3CC4(CCN(CC(C)(C)C)CC4)c4c(Cl)ccc(O)c43)nc2)cc1 | – | > 10000 | 343 | – |
| CC(C)(C)CN1CCC2(CC1)CN(c1ccccc1Nc1nc(-c3ccccc3)ns1)c1c(O)ccc(Cl)c12 | 6.4 | 5400 | – | – |
| CC(C)(C)CN1CCC2(CC1)CN(c1ccccc1Nc1nnc(-c3ccccc3)o1)c1c(O)ccc(Cl)c12 | 49 | > 10000 | 6.2 | – |
